pEC50: −log10 of the molar value. Values after ≈ are worked out from the molar mass of the structure shown.
How the values were obtained:
[1] = Aqueous solubility of the compound at pH 2.0 after 4 hrs; type: physicochemical; conditions: for solubility: buffer, pH 2, 4 h; for solubility at 4 h: aqueous, pH 2
Caco-2 = test: Apparent permeability of the compound in human Caco2 cells; type: ADME, cell-based
[2] = tested on: Human immunodeficiency virus 1; test: Antiviral activity against HIV-1 NL4-3 infected in human TZM-bl cells assessed as inhibition of viral replication after 2 days by luciferase reporter gene based luminescence assay; type: functional, organism-based; conditions: Human immunodeficiency virus 1, NL4-3, TZM-bl, 48 h
Procedure, shortened: (§1)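 Single-round infection of TZM-bl cells with 200 TCID50 virus (NL4-3 for wild type) in the presence of graded compound concentrations. Luciferase luminescence was read two days after infection. Run at least in triplicate; mean ± SD reported.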

[3] = Aqueous solubility of the compound at pH 7.4 after 4 hrs; type: physicochemical; conditions: buffer, pH 7.4, 4 h
Liver microsomes [4] = test: Half life in human liver microsomes at 1 uM; type: ADME, Microsome
Procedure, shortened: (§2)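 Compound at 1 μM final in 0.1 M potassium phosphate pH 7.4 with 0.1 mg/mL human liver microsomes and 5 mM MgCl2, 37 °C. Started with NADPH (1.0 mM final) and quenched with ice-cold ACN at 0, 5, 15, 30, 60 min; duplicate.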

[5] = Cytotoxicity against human TZM-bl cells after 4 days by XTT assay; type: cell-based; conditions: 96 h
Procedure, shortened: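 TZM-bl cells (5 × 10^5/mL) exposed to graded compound concentrations at 37 °C for 4 days. XTT (1 mg/mL) with 0.02 μM PMS added, and absorbance at 450 nm read after 4 h.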

Liver microsomes [6] = test: Intrinsic clearance in human liver microsomes at 1 uM; type: ADME, Microsome; procedure, shortened: as §2
[7] = Selectivity index, ratio of CC50 for human TZM-bl cells to EC50 for HIV-1NL4-3; type: toxicity, cell-based; conditions: read-out: Ratio CC50/EC50
[8] = tested on: Human immunodeficiency virus 1; test: Ratio of EC50 for HIV-1 harboring reverse transcriptase E138K mutant to EC50 for wild type HIV-1 NL4-3; type: functional
[9] = tested on: Human immunodeficiency virus 1; test: Antiviral activity against multidrug-resistant HIV-1 RTMDR infected in human TZM-bl cells assessed as inhibition of viral replication after 2 days by luciferase reporter gene based luminescence assay; type: functional, organism-based; conditions: Human immunodeficiency virus 1, RTMDR, 48 h; procedure, shortened: as §1
[10] = tested on: Human immunodeficiency virus 1; test: Antiviral activity against HIV-1 harboring reverse transcriptase K101E mutant infected in human TZM-bl cells assessed as inhibition of viral replication after 2 days by luciferase reporter gene based luminescence assay; type: functional, organism-based; conditions: Human immunodeficiency virus 1, TZM-bl, 48 h
Procedure, shortened: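 Single-round infection of TZM-bl cells with 200 TCID50 virus (NL4-3 for wild type) in the presence of graded compound concentrations. Luciferase luminescence was read two days after infection. […] Run at least in triplicate; mean ± SD reported.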

[11] = tested on: Human immunodeficiency virus 1; test: Antiviral activity against HIV-1 harboring reverse transcriptase E138K mutant infected in human TZM-bl cells assessed as inhibition of viral replication after 2 days by luciferase reporter gene based luminescence assay; type: functional, organism-based; conditions: Human immunodeficiency virus 1, TZM-bl, 48 h; procedure, shortened: as §1
[12] = tested on: Human immunodeficiency virus 1; test: Ratio of EC50 for HIV-1 harboring reverse transcriptase K101E mutant to EC50 for wild type HIV-1 NL4-3; type: functional
[13] = tested on: Human immunodeficiency virus 1; test: Ratio of EC50 for multidrug-resistant HIV-1 RTMDR to EC50 for wild type HIV-1 NL4-3; type: functional

Compound | solubility [1] [µg/mL] | pEC50 [2] | solubility [3] [µg/mL] | t1/2 (Liver microsomes [4]) [min] | CC50 [5] [µM] | intrinsic clearance (CLint) (Liver microsomes [6]) [µL/min/mg] | selectivity ratio [7] | also measured
Cc1cc(/C=C/C#N)cc(C)c1Oc1cc(Nc2ccc(C#N)cc2)c(N)cc1[N+](=O)[O-] | 0.29 (≈ 0.682 µM) | 9.20 | 0.29 (≈ 0.682 µM) | 47.8 | > 24.4 | – | – | Papp (Caco-2): < 20 nm/s
COC(=O)c1cc(N)c(Nc2ccc(C#N)cc2)cc1Oc1c(C)cc(/C=C/C#N)cc1C | – | – | – | 283 | > 22.8 | 20 | > 8320 | –
Cc1cc(/C=C/C#N)cc(C)c1Oc1cc(Nc2ccc(C#N)cc2)c(N)cc1C(=O)O | – | – | – | – | – | – | 65 | –
Cc1cc(/C=C/C#N)cc(C)c1Oc1cc(Nc2ccc(C#N)cc2)c(N)cc1C(N)=O | – | – | – | – | > 23.6 | – | > 27100 | solubility at 4 h [1]: 2.09 µg/mL (≈ 4.94 µM); Ratio EC50 [8]: 10.3; pEC50 [9]: 8.74; pEC50 [10]: 8.08; pEC50 [11]: 8.05; Ratio EC50 [12]: 9.5; Ratio EC50 [13]: 2.1
CNC(=O)c1cc(N)c(Nc2ccc(C#N)cc2)cc1Oc1c(C)cc(/C=C/C#N)cc1C | – | – | – | 44.8 | > 9.2 | 150 | > 1610 | –
Cc1cc(/C=C/C#N)cc(C)c1Oc1cc(Nc2ccc(C#N)cc2)c(N)cc1CO | – | – | – | – | – | – | 30800 | solubility at 4 h [1]: 20.9 µg/mL (≈ 50.9 µM); Ratio EC50 [8]: 7.4; pEC50 [9]: 9.40; pEC50 [10]: 8.47; pEC50 [11]: 8.41; Ratio EC50 [12]: 6.4; Ratio EC50 [13]: 0.7
Cc1cc(CO)cc(C)c1Oc1cc(Nc2ccc(C#N)cc2)c(N)cc1CO | – | 8.00 | – | – | 15.9 | – | 1590 | –
CNC(=O)c1cc2ncn(-c3ccc(C#N)cc3)c2cc1Oc1c(C)cc(/C=C/C#N)cc1C | – | < 6.66 | – | – | > 890 | – | – | –
CNC(=O)c1cc2ncn(-c3ccc(C#N)cc3)c2cc1Oc1c(C)cc(CCC#N)cc1C | – | < 6.66 | – | – | > 890 | – | – | –
CC(=O)/C=C/c1cc(C)c(Oc2cc(Nc3ccc(C#N)cc3)c(N)cc2C(F)(F)F)c(C)c1 | – | 7.96 | – | – | > 8.6 | – | > 789 | –
CC(=O)CCc1cc(C)c(Oc2cc(Nc3ccc(C#N)cc3)c(N)cc2C(F)(F)F)c(C)c1 | 0.28 (≈ 0.599 µM) | 8.16 | 0.16 (≈ 0.342 µM) | – | 11.1 | – | 1620 | –
Cc1cc(C#N)cc(C)c1Oc1cc(Nc2ccc(C#N)cc2)c(N)cc1C(F)(F)F | 0.96 (≈ 2.27 µM) | 8.42 | 0.26 (≈ 0.616 µM) | – | 13.3 | – | 3510 | –
Cc1cc(N)cc(C)c1Oc1cc(Nc2ccc(C#N)cc2)c(N)cc1C(F)(F)F | – | 7.86 | – | – | 15.8 | – | 1140 | –
Cc1cc(/C=C/C#N)cc(C)c1Oc1cc(Nc2ccc(C#N)cc2)c(N)cc1C(F)(F)F | 0.42 (≈ 0.937 µM) | 8.03 | 0.24 (≈ 0.535 µM) | 45 | 15 | 150 | 1600 | –
Cc1cc(CCC#N)cc(C)c1Oc1cc(Nc2ccc(C#N)cc2)c(N)cc1C(F)(F)F | – | 8.95 | 0.24 (≈ 0.533 µM) | 55.7 | > 7.1 | 120 | – | –
Cc1cc(/C=C/C#N)cc(C)c1Oc1cc(Nc2ccc(C#N)cc2)c(N)cc1S(N)(=O)=O | – | 7.03 | – | – | > 21.8 | – | > 233 | –
Cc1cc(CCC#N)cc(C)c1Oc1cc(Nc2ccc(C#N)cc2)c(N)cc1S(N)(=O)=O | – | 6.42 | – | – | 11.1 | – | 29.2 | –
COC(=O)c1cc(N)c(Nc2ccc(C#N)cc2)cc1Oc1c(C)cc(CCC#N)cc1C | 21.8 (≈ 49.5 µM) | 8.36 | 1.21 (≈ 2.75 µM) | 186 | > 22.7 | 40 | > 5260 | Ratio EC50 [8]: 1.7; pEC50 [9]: 8.39; pEC50 [10]: 7.85; pEC50 [11]: 8.12; Ratio EC50 [12]: 3.2; Ratio EC50 [13]: 0.9
Cc1cc(CCC#N)cc(C)c1Oc1cc(Nc2ccc(C#N)cc2)c(N)cc1C(=O)O | – | 7.02 | – | – | 14.3 | – | 149 | –
Cc1cc(CCC#N)cc(C)c1Oc1cc(Nc2ccc(C#N)cc2)c(N)cc1C(N)=O | 9.11 (≈ 21.4 µM) | 8.86 | 0.06 (≈ 0.141 µM) | 42 | > 9.4 | 160 | > 6760 | –
CNC(=O)c1cc(N)c(Nc2ccc(C#N)cc2)cc1Oc1c(C)cc(CCC#N)cc1C | 44.7 (≈ 102 µM) | 8.56 | 8.28 (≈ 18.8 µM) | 55.7 | > 9.1 | 120 | > 3330 | Ratio EC50 [8]: 3.7; pEC50 [9]: 8.10; pEC50 [10]: 7.85; pEC50 [11]: 8.00; Ratio EC50 [12]: 5.1; Ratio EC50 [13]: 2.9
Cc1cc(CCC#N)cc(C)c1Oc1cc(Nc2ccc(C#N)cc2)c(N)cc1C(=O)NN | – | 7.72 | – | – | > 22.7 | – | > 1190 | –
Cc1cc(CCC#N)cc(C)c1Oc1cc(Nc2ccc(C#N)cc2)c(N)cc1CO | 89.8 (≈ 218 µM) | 9.41 | 18.8 (≈ 45.6 µM) | 20.9 | > 23.8 | 330 | > 61000 | Ratio EC50 [8]: 7.4; pEC50 [9]: 8.74; pEC50 [10]: 8.47; pEC50 [11]: 8.54; Ratio EC50 [12]: 8.7; Ratio EC50 [13]: 4.6
Cc1cc(CCC#N)cc(C)c1Oc1cc(Nc2ccc(C#N)cc2)c(N)cc1N | – | 8.14 | – | – | > 25 | – | > 3420 | –
Cc1cc(C#N)cc(C)c1Oc1nc(Nc2ccc(C#N)cc2)nc(N)c1Br [ETRAVIRINE] | – | 8.82 | – | – | – | – | – | –

Source: ChEMBL document CHEMBL2163272, “Design, synthesis, and preclinical evaluations of novel 4-substituted 1,5-diarylanilines as potent HIV-1 non-nucleoside reverse transcriptase inhibitor (NNRTI) drug candidates” (J Med Chem, 2012)
